Source: ChEMBL document CHEMBL1121394, “Oxytocin and lysine-vasopressin with N5,N5-dialkylglutamine in the 4 position: effect of introducing sterically hindered groups into the hydrophilic cluster of neurohypophyseal hormones” (1980)

What was measured:
Gallus gallus = species on record: Gallus gallus; assay: Compound was tested in vitro for avain vasopressor activity; format: functional; details: in the assay text read “vasodepressor” for “vasopressor”
Method in brief: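 Vasodepressor assay in conscious White Leghorn roosters (Coon method, modified). Where activity was measurable, Schild four-point design with at least ten determinations on three animals.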

Rattus norvegicus [1] = species on record: Rattus norvegicus; assay: Compound was tested in vitro for antidiuretic activity in rat; format: functional, Urine; details: in the assay text read “in vivo” for “in vitro”
Method in brief: (§1)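 Anesthetized male Sprague-Dawley rats. Where activity was measurable, Schild four-point design with at least ten determinations on three animals.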

Rattus norvegicus [2] = species on record: Rattus norvegicus; assay: Compound was tested in vitro for pressor activity on rat; format: functional; details: in the assay text read “in vivo” for “in vitro”; method in brief: as §1
Rattus norvegicus [3] = species on record: Rattus norvegicus; assay: Compound was tested in vitro for uterotonic activity in rat; format: functional
Method in brief: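 Isolated uterine horns from virgin rats in natural estrus (Holton method as modified by Munsick), Mg2+-free van Dyke-Hastings solution as bath. Where activity was measurable, Schild four-point design with at least ten determinations on three animals.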

Rattus norvegicus [4] = species on record: Rattus norvegicus; assay: Compound was tested for percent maximum uterotonic response; format: functional
Method in brief: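 Isolated uterine horns from virgin rats in natural estrus, bathed in Mg2+-free van Dyke-Hastings solution. Dose-response by individual injection, doses raised geometrically in 0.5 log10 steps until a maximal response was reached.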

`CC[C@H](C)[C@@H]1NC(=O)[C@H](Cc2ccc(O)cc2)NC(=O)[C@@H](N)CSSC[C@@H](C(=O)N2CCC[C@H]2C(=O)N[C@@H](CC(C)C)C(=O)NCC(N)=O)NC(=O)[C@H](CC(N)=O)NC(=O)[C@H](CCC(N)=O)NC1=O` [OXYTOCIN] showed an Activity (Gallus gallus) of 507 mg, an Activity (Rattus norvegicus [1]) of 3.1 mg and an Activity (Rattus norvegicus [2]) of 2.7 mg. The Activity (Rattus norvegicus [3]) was 546 mg and the Max uterotonic response (Rattus norvegicus [4]) was 100%.
